Only some compounds are listed: those with a hit (about 1.4% of all), similar ones and a draw of the others.
CAL PDZ FP-1 = inhibitors of human CAL PDZ peptide binding | Q9HD26 | purified CAL PDZ, TMR-peptide fluorescence polarization, 1 h | inhibition, % at 20 µM | 0.02% of 330,000 active | AID 504414;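 active = highest replicate inhibition of at least 40%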;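 note: plate controls were DMSO neutral control wells for no effect and unlabeled competitor peptide control wells for full effect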
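Test system: purified CerCALP PDZ construct; Compound dosing: one concentration, 20 µM compound; Also added: TMR-labelled reporter peptide T*-PRC34 bound in PDZ groove; Read-out: inhibition from polarization loss; Controls: unlabelled peptide and DMSO controls; Signal: FP readout, S and P plane fluorescence; Incubation: 1 h at RT.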
Tn7 DDE FP = disrupts Tn7 cyclic peptide binding to fibrin D-Dimer-E complex | P02675 | FP displacement of FITC-Tn7 peptide from fibrin DD(E); 0% = median of compound wells per plate | inhibition, % at 8.3 µM | 0.13% of 370,000 active | AID 720508;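 active = inhibition above the mean of compounds falling within the control limits plus 3 SD of them, cut at about 14% in these data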;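 note: 0% = plate median of compound wells and 100% = 10 µM Aha-Tn7 peptide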
Target sequence (P02675 whole entry, looked up): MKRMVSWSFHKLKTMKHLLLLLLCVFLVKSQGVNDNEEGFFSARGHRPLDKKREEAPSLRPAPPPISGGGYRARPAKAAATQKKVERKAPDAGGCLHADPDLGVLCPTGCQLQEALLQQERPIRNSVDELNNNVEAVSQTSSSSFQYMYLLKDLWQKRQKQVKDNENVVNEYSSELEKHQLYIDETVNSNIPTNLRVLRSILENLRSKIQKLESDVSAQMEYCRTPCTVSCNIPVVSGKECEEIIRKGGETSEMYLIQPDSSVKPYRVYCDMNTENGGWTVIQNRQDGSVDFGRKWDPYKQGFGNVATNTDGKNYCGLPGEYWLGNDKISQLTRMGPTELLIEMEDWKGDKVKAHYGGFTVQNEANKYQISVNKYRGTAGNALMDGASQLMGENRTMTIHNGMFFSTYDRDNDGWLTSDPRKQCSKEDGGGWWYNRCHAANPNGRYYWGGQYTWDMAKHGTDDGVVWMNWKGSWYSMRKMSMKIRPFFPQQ
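Test system: human clot-derived fibrin DD(E) complex / Quantity: 2 µM final DD(E) protein / Incubation: 10 min plus 3 h, room temperature / Measured by: fluorescence polarization / Benchmarks: high control of 10 µM Aha-Tn7 peptide / Replicates: singlicate testing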
DDE Tn6 FP inh = inhibitors of Tn6 peptide binding to human fibrin DD(E); P02675; Fibrin DD(E) TRITC-Tn6 fluorescence polarization displacement; inhibition, % at 8.3 µM; 0.21% of 370,000 active;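 active = inhibition above a per-campaign cutoff: mean of compounds within control limits plus 3 SD, cut at about 15% in these data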;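 note: 0% = median of all compound wells on the plate and 100% = blocking peptide control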
Arr AP2 block = blocks beta-arrestin peptide binding to AP2 adaptin; FITC-arrestin peptide / GST-AP2 beads, flow cytometry; AP2 beta2 appendage carries R879A mutation; 0.31% of 340,000 active; inhibition, % at 10 µM;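 active = inhibition above a set limit, near 3 SD of compounds lacking own fluorescence, cut at about 54% in these data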;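 note: plate controls were DMSO wells for no effect and 5 µM unlabelled arrestin peptide for full effect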
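test system = AP2 appendage R879A on GSH beads | buffer or medium = PBS plus Tween 20 (0.05%) and BSA (0.1%) | incubation = 12 min plus 1 h, RT | detection = bead flow cytometry, FITC channel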
CAL PDZ FP-2 = inhibitors of human CAL PDZ peptide binding | Q9HD26 | purified CAL PDZ, TMR-peptide fluorescence polarization, 1 h | inhibition, % at 24.9 µM | 0.92% of 300,000 active;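 active = mean inhibition of at least 30% with at least half of replicates also reaching 30%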;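 note: 0% = DMSO neutral control and 100% = excess unlabeled competitor peptide PRC23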
DDE Tn7 confirm = confirmation of inhibitors of Tn7 binding to human fibrin DD(E) | shares compounds with Tn7 DDE FP | FP displacement of TRITC-Tn7 peptide from DD(E); 0% set at plate's compound-well median | inhibition, % at 8.3 µM | 5% of 460 active | AID 720628;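 active = inhibition above the campaign cutoff, the mean of compounds within control limits plus 3 SD, cut at about 14% in these data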;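 note: 100% = median FP of high control wells holding Aha-Tn7 inhibitor peptide; displacers lower polarization since freed probe rises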
Tn7 DDE ctr = counter-screen hit for Tn7 peptide-fibrin DD(E) binding disruption; inhibition, % at 8.3 µM; AID 720633; shares compounds with Tn7 DDE FP; 3% of 460 active; TRITC-Tn7 probe displacement, fluorescence polarization;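 active = inhibition above the cutoff, the mean of compounds lying between the control bounds plus 3 SD of those compounds, cut at about 17% in these data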;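 note: 0% = median of compound sample wells and 100% = excess unlabeled Aha-Tn7 peptide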
DDE Tn6 FP ctr = counter-screen hit for Tn6 peptide-fibrin DD(E) binding disruption. shares compounds with DDE Tn6 FP inh. TRITC-Tn6 fluorescence polarization displacement; 0% = median of compound wells, not DMSO. inhibition, % at 8.3 µM. 2% of 680 active. AID 720621;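 active = inhibition above the mean of test compounds lying between the control limits plus 3 SD of those, cut at about 14% in these data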;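 note: 0% = median of compound wells and 100% = wells with Aha-Tn7 blocking peptide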
Tn6 DDE conf = confirmation of inhibitors of Tn6 binding to human fibrin DD(E); FP displacement of TRITC-Tn6 peptide from DD(E); 0% = per-plate median of test wells; AID 720631; inhibition, % at 8.3 µM; 10% of 680 active; shares compounds with DDE Tn6 FP inh;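 active = inhibition above the mean of compounds lying within the control limits plus 3 SD, cut at about 16% in these data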;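 note: 100% = high control wells holding a competing inhibitor peptide at 10 µM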
* hit, by the source's call; . = no result given; + = active, no number.

SMILES	CAL PDZ FP-1	Tn7 DDE FP	DDE Tn6 FP inh	Arr AP2 block	CAL PDZ FP-2	DDE Tn7 confirm	Tn7 DDE ctr	others
Cc1nc2ccccc2c(=O)n1-c1ccc([N+](=O)[O-])cc1	.	1	-1	2	-3	.	.
N#CC1c2ccccc2-n2nncc2CN1C(=O)c1cccnc1 (stereo unspecified)	.	-8	-2	.	.	.	.
N#CCCn1cc(C(=O)NCc2ccccc2)c(-c2ccccc2)n1	0	6	-1	17	2	.	.
CCC(C#N)(CC)P(=S)(c1ccccc1)c1ccccc1	-2	6	16*	6	-1	.	.	DDE Tn6 FP ctr=0;Tn6 DDE conf=-1
CC1=NCCc2c1[nH]c1cc(O)ccc21	0	76*	1	34	4	35*	-3
O=C(N/N=C/c1c(O)n(CCc2ccc(F)cc2)c(=O)[nH]c1=O)c1ccccc1	.	-3	-4	1	.	.	.
Cc1cccc(N2C(=O)NC(=O)/C(=C/c3ccc(N4CCOCC4)cc3)C2=O)c1	0	-3	-6	-2	6	.	.
COC1C(C)OC(OC2CC(C)(O)Cc3cc4c(c(O)c32)C(=O)c2c(O)cc3c(c2C4=O)OC2OC3(C)C(O)C(N(C)C)C2O)C(OC)C1(C)OC (stereo unspecified)	1	14*	88*	18	-6	-19	54*	DDE Tn6 FP ctr=-19;Tn6 DDE conf=54*
CCOC(=O)[C@]12Cc3c(cc(OC)c(OC)c3OC)[C@H]1N(C)C(=O)c1cc(OC)ccc12	.	15*	2	.	.	11	6
C[C@]12CCC3C(CC[C@H]4C[C@@H](O)CC[C@]34C)C1C[C@@H](O)[C@]2(C)O (stereo partly specified)	0	-5	-8	7	-1	.	.
O=C(c1ccc2c(c1)OCO2)C1CCCN(Cc2c(F)cccc2Cl)C1 (stereo unspecified)	0	2	-6	-2	.	.	.
CCCCC12CNCC(C)(CNC1)C2=O	1	17*	-3	5	-4	-8	-13
N=c1c2c(-c3ccccc3)c(-c3ccccc3)n(Cc3ccccc3)c2ncn1C1CCC(O)CC1 (stereo unspecified)	.	-9	-5	.	.	.	.
COC(=O)C1=C(c2ccc(OC)c(OC)c2)C[C@@H]2CC[C@H]1N2C(=O)N1CCOCC1	0	0	1	17	-1	.	.
Nc1ccc(Br)cc1	1	-1	2	36	5	.	.
Cc1ccc(/C=C2\C(=O)NC(=S)N(c3ccccc3F)C2=O)s1	0	2	20*	8	-2	.	.	DDE Tn6 FP ctr=-5;Tn6 DDE conf=-29
COc1ccc2[nH]c(C)c(CCNCc3cccnc3)c2c1	1	18*	6	28	-4	6	-3
CCOC(=O)C1CCCN(c2ccc([N+](=O)[O-])c3nonc23)C1 (stereo unspecified)	4	20*	+	-24	4	-13	93*	DDE Tn6 FP ctr=-13;Tn6 DDE conf=93*
CCCCOc1nc2ccccc2c(=O)n1-c1ccccc1	-1	15*	4	-3	6	6	-3
CN(C)c1ccc(/C=C/c2cc[n+](C)c3ccccc23)cc1	0	-4	30*	-17	15	.	.	DDE Tn6 FP ctr=8;Tn6 DDE conf=11
COP(=O)(C(=O)Nc1ccccc1)C(CC(C)C)NC(=O)OCc1ccccc1 (stereo unspecified)	.	4	-1	.	.	.	.
COc1ccccc1-n1c(-c2ccccc2Cl)nc2ccccc2c1=O	.	16*	-1	-5	-5	7	8
O=c1[nH]c(=S)n(C2CC2)c(O)c1C=Nc1cccc(C(F)(F)F)c1	-2	14*	2	-6	-4	-5	-14
COC(=O)C1(N(C)c2ccccc2)CCN(Cc2ccccc2)CC1	.	7	4	.	.	.	.
CO[C@H]([C@H](C)/C=C/N(C)C=O)[C@@H](C)C(=O)CC[C@H](C)[C@H](O)[C@H](C)[C@H]1OC(=O)/C=C/C(C)=C/[C@H](O)[C@H](OC)C[C@@H]2C=CC[C@@H](C[C@H](OC)[C@@H](CO)[C@@H](OC)C[C@@H](OC)[C@@H]1C)O2	.	-8	0	.	.	.	.
C[C@]12CCC3C(CC[C@H]4C[C@@H](O)CC[C@]34C)C1CC[C@@]2(O)C(F)(F)F (stereo partly specified)	.	3	16*	.	.	.	.	DDE Tn6 FP ctr=4;Tn6 DDE conf=4
